From ChEMBL document CHEMBL5154683, “A 5-FU Precursor Designed to Evade Anabolic and Catabolic Drug Pathways and Activated by Pd Chemistry In Vitro and In Vivo” (J Med Chem, 2022)

Tests used:
[1] = Tmax in male Wistar Han rat at 10 mg/kg, po administered as single dose measured upto 24 hrs; type: ADME, organism-based; details: in vivo
In short: (§1)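 Male jugular-vein-cannulated Wistar Han rats, 263–319 g, single dose. IV: 1 mg/kg as 2 mL/kg of 0.5 mg/mL in 5% DMSO/95% HPCD (20% w/v), not fasted. PO: 10 mg/kg as 5 mL/kg of 2 mg/mL suspension in 5% DMSO/95% tween 80/HPCD vehicle, fasted overnight. Serial cannula blood sampling 0.083/0.25–24 h (n = 3/route); parent quantified by QToF against calibration curve.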

[2] = tested on: BXPC-3; assay: Antiproliferative activity against human BxPC-3 cells assessed as reduction in cell viability measured after 5 days by PrestoBlue reagent based assay; type: functional; details: BXPC-3, 120 h
In short: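 Cells in 10% FBS, 2 mM L-glutamine media at 37 °C, 5% CO₂ (HCT116 in McCoy's 5A, BxPC-3 in RPMI). Seeded at 3000 (HCT116) or 2500 (BxPC-3) cells/well and grown 48 h. Medium then replaced with drug-containing medium, 0.1% DMSO, for 5 d. PrestoBlue 10% v/v added for 1 h, fluorescence read ex 540/em 590 nm. Normalised to DMSO-only wells; sigmoidal variable-slope fit; n = 3.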

[3] = Metabolic stability in rat hepatocytes assessed as intrinsic clearance at 3 uM measured per 10^6 cells by LC-MS/MS analysis; type: ADME, cell-based, Hepatocyte; details: read-out: CLH
In short: (§2)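 Suspended hepatocytes (0.5 × 10⁶ cells/mL) in Williams E medium with 2 mM L-glutamine and 25 mM HEPES at 37 °C, compound added with 0.25% v/v DMSO after preincubation; aliquots quenched into methanol with internal standard at time points, centrifuged, supernatant analyzed by LC-MS/MS; two control compounds included.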

[4] = Metabolic stability in human hepatocytes assessed as intrinsic clearance at 1 uM measured per 10^6 cells by LC-MS/MS analysis; type: ADME, cell-based, Hepatocyte; details: read-out: CLH; in short: as §2
[5] = Metabolic stability in human hepatocytes assessed as half life at 1 uM by LC-MS/MS analysis; type: ADME, cell-based, Hepatocyte; in short: as §2
[6] = Apparent permeability across apical to basolateral side in human Caco-2 cells at 10 uM measured after 120 mins by LC-MS/MS analysis; type: ADME, cell-based
In short: (§3)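 Caco-2 cells (P40-60) seeded at 1 × 10⁵ cells/cm² on Transwells, used on day 20; rinsed and equilibrated 40 min in HBSS pH 7.4. Compound at 10 μM in HBSS, 1% v/v DMSO, added apically (A–B) or basolaterally (B–A); 120 min at 37 °C, 5% CO₂. Lucifer yellow monitored monolayer integrity; LC-MS/MS with eight-point calibration; recovery from C₀ and both compartments.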

[7] = Apparent permeability across basolateral to apical side in human Caco-2 cells at 10 uM measured after 120 mins by LC-MS/MS analysis; type: ADME, cell-based; in short: as §3
[8] = Stability in Sprague-Dawley rat hepatocytes assessed as parent compound remaining at 10 uM measured after 60 mins by UPLC analysis; type: ADME, cell-based, Hepatocyte; details: read-out: Stability
In short: (§4)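 Cryopreserved male Sprague–Dawley rat or male human hepatocytes (0.5 × 10⁶ cells/mL) in Leibovitz buffer with 10 μM compound, 37 °C, shaken 700 rpm, 60 min. Samples at 0 and 60 min quenched 1:1 with ice-cold acetonitrile; supernatant analyzed by UPLC–QToF MS (positive ion). Hepatocyte-only and buffer-only negatives; verapamil and 7-hydroxycoumarin as viability controls.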

[9] = Stability in human hepatocytes assessed as parent compound remaining at 10 uM measured after 60 mins by UPLC analysis; type: ADME, cell-based, Hepatocyte; details: read-out: Stability; in short: as §4
[10] = Clearance in male Wistar Han rat at 1 mg/kg, iv administered as single dose measured upto 24 hrs; type: ADME, organism-based; details: in vivo; in short: as §1
[11] = Mean residence time in male Wistar Han rat at 10 mg/kg, po administered as single dose measured upto 24 hrs; type: ADME, organism-based; details: in vivo; in short: as §1
[12] = Oral bioavailability in Wistar Han rat at 10 mg/kg administered as single dose measured upto 24 hrs; type: ADME, organism-based; details: in vivo; in short: as §1
[13] = Tmax in female Wistar Han rat at 1000 mg/kg, po administered as single dose measured upto 24 hrs; type: ADME, organism-based; details: in vivo
In short: (§5)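 Single oral dose 1000 mg/kg in male and female rats, dosing volume 10 mL/kg (n = 6); animals observed 14 days with clinical checks, functional/neurobehavioral tests and body weight, necropsy on d15; exposure parameters from the toxicokinetic arm of this study.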

[14] = Mean residence time in female Wistar Han rat at 1000 mg/kg, po administered as single dose measured upto 24 hrs; type: ADME, organism-based; details: in vivo; in short: as §5
[15] = Toxicity in female Wistar Han rat assessed as mortality at 1000 mg/kg, po administered as single dose measured over 14 days; type: organism-based; details: in vivo, 336 h, time > 14 day
In short: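 Single oral dose of 1000 mg/kg at 10 mL/kg to male and female rats (n = 6), then 14 d observation. Morbidity and mortality checked twice daily. Clinical signs recorded predose, twice on dosing day, then daily. FOB on d1, d7 or d14. Body weight on d1, 2, 5, 8, 11 and 14. Gross necropsy on d15.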

Compound `C#CCOc1ncc(F)c(OCC#C)n1` has a Tmax [1] of 0.25 h, an EC50 [2] greater than 100 µM and a hepatocyte CLint at 3 µM [3] of 3.31 µL/min/1e6 cells. The hepatocyte CLint at 1 µM [4] was 4.51 µL/min/1e6 cells, the half-life at 1 µM [5] was 5.37 h and the Papp A→B at 2 h, 10 µM [6] was 28.1 ×10⁻⁶ cm/s. It also gave a Papp B→A at 2 h, 10 µM [7] of 38.8 ×10⁻⁶ cm/s, a remaining at 1 h, 10 µM [8] of 95% and a remaining at 1 h, 10 µM [9] greater than 99%. It also gave a clearance [10] of 52.1 mL/min/kg, an MRT [11] of 1.86 h and an F [12] of 187%. The Tmax [13] was 4 h, the MRT [14] was 13.4 h and the Activity [15] was “Non-Toxic”.
